Experimental data from PMC4377293 (The Biochemical journal, 2015).
“And” between values parts separate entries of the source, which are not always exact repeats. Equal values may be shown once.

Assays:
[1] = molecular target: T1, human PRODH2 157–515 (Homo sapiens, UniProt Q9UF12); assay: Steady-state kinetic analysis with the o-AB assay; format: biochemical; details: for reaction as substrate: tested at 500 mM
T1 sequence (Q9UF12 81-439 limits assumed): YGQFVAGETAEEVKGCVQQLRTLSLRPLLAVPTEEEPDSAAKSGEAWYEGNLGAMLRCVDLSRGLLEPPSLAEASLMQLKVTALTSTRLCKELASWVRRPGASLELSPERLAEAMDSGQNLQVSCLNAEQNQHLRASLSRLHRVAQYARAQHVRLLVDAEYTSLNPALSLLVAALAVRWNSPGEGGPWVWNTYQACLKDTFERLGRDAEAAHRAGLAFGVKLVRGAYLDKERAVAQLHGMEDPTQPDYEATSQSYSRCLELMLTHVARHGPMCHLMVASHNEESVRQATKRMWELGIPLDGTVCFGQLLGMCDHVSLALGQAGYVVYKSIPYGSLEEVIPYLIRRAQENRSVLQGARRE

[2] = molecular target: T1, human PRODH2 157–515; assay: Anaerobic titration with Hyp; format: binding; details: Kd from anaerobic titration versus Km from o-AB assay
[3] = molecular target: T1, human PRODH2 157–515; assay: Steady-state kinetics with ubiquinone analogues as electron acceptors; format: biochemical; details: for ability to support Hyp turnover as electron acceptor: Triton X-100 included with CoQ4
[4] = molecular target: T1, human PRODH2 157–515; assay: Sulfite reactivity; format: binding
Method in brief: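 The flavin spectrum was recorded until absorbance stabilised, and ΔA455 was fit hyperbolically for Kd. For adduct reversibility, a proline-analogue inhibitor (1–5 mM final) was added and incubated for 30 min before the spectrum was re-acquired.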

[5] = molecular target: human PRODH1; details: read-out: Kd for sulfite binding; ref [34], [45]; cited from earlier work
[6] = molecular target: Helicobacter hepaticus PutA; details: read-out: Kd for sulfite binding; ref [34], [45]; cited from earlier work
[7] = tested on: E. coli PutA; details: ref [43], [45]; cited from earlier work
[8] = tested on: PRODH homologue of Saccharomyces cerevisiae; details: ref [43], [45]; cited from earlier work
[9] = molecular target: T2, human PRODH2 157–515 (HYPDH) (Homo sapiens, UniProt Q9UF12); assay: Inhibition studies, standard o-AB assay; format: biochemical; details: 600 mM Hyp; for inhibition of HYPDH activity: up to 5 mM; for IC50: 5 min preincubation, compound up to 5 mM
T2 sequence (Q9UF12 81-439 limits assumed): T1 sequence (Q9UF12 81-439 limits assumed)
Method in brief: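 Purified PRODH2 157–515 at 200 nM in 50 mM HEPES pH 7.5 with 4 mM o-AB and 200 μM CoQ1 as electron acceptor, 25°C. Test compound (up to 5 mM) was preincubated with enzyme for 5 min, then 600 mM Hyp was added. Product–o-AB adduct was followed at 443 nm. Percent activity versus concentration was fit assuming single-site binding to give IC50. Stocks were aqueous, except one in DMSO (3% final).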

## O=C(O)[C@@H]1C[C@@H](O)CN1 [Hyp, trans-4-hydroxy-L-proline]
[1]; 200 μM CoQ1
  fold difference in kcat/Km (specificity constant), Hyp over Pro: 12 fold and ~ 12 fold
[1]; air saturated buffer versus 200 μM CoQ1
  fold lower kcat with O2 than with CoQ1 as electron acceptor: ~ 100 fold
[2]
  fold lower Kd than Km: ~ 1600 fold and 1600 fold

## COC1=C(OC)C(=O)C(CC=C(C)C)=C(C)C1=O [CoQ1, Coenzyme Q1]
[3]; 0–400 μM ubiquinone analogue, 600 mM Hyp, 50 mM HEPES pH 7.5
  kcat: 0.19 ± 0.01 s⁻¹
[3]; 0–400 μM ubiquinone analogue, 600 mM Hyp, 50 mM HEPES pH 7.5, 4 mM o-AB, 200 nM PRODH2 157–515
  Km: 124 ± 19 µM
[3]; 600 mM Hyp
  ability to support Hyp turnover as electron acceptor: support Hyp turnover

## CC1=C(C)C(=O)C(C)=C(C)C1=O [Duroquinone]
[3]; 600 mM Hyp
  ability to support Hyp turnover as electron acceptor: support Hyp turnover

## O=S([O-])[O-].[Na+].[Na+] [sulfite, sodium sulfite]
[4]; aerobic, 25 °C
  time for the spectrum to reach equilibrium (adduct formation): ~ 6 h
[4]; read-out: Kd for sulfite binding, 50 μM PRODH2 157–515, 50 mM potassium phosphate pH 7.6, 25 °C, 6 h equilibration
  Kd: 0.064 ± 0.0077 mM
[5]
  Kd: 10.4 mM
[6]
  Kd: 0.4 mM
[7]
  sulfite binding: do not bind
[8]
  sulfite binding: do not bind

## O=C(O)[C@H]1CC[C@@H](O)C1 [(1S, 3R) 3-OH-cyclopentane carboxylic acid]
[9]
  inhibition of HYPDH activity: did not cause inhibition
[9]; listed as (1S, 3R) 3-OH-cyclopentane-COOH
  inhibition of HYPDH activity: did not inhibit

## O=C(O)[C@H]1C[C@@H](O)CN1 (relative stereo) [cis-4-OH-D-proline]
[1]; 200 μM CoQ1
  reaction as substrate: does not react
[9]
  inhibition of HYPDH activity: did not cause inhibition

## CC1=CC(=O)c2ccccc2C1=O [Menadione]
[3]
  Ki: 0.306 ± 0.034 mM
[3]; 600 mM Hyp
  ability to support Hyp turnover as electron acceptor: support Hyp turnover

## O=C(O)c1cc(O)[nH]n1 [5-OH-1H-pyrazole-3-COOH]
[9]
  IC50: 2.9 ± 0.1 mM

## O=C(O)C1CC(O)CN1 [trans-4-OH-D-proline]
[1]; 200 μM CoQ1
  reaction as substrate: does not react
[9]
  inhibition of HYPDH activity: did not cause inhibition

## COC1=C(OC)C(=O)C(C/C=C(\C)CCC=C(C)C)=C(C)C1=O [CoQ2]
[3]; 600 mM Hyp
  ability to support Hyp turnover as electron acceptor: inability to use

## O=C(O)[C@@H]1CC[C@@H](O)C1 [(1R, 3R) 3-OH-cyclopentane carboxylic acid]
[9]
  IC50: 2.1 ± 0.1 mM

## O=C(O)[C@@H]1CCCN1 [Pro, L-proline]
[1]; up to 750 mM Pro, 200 μM CoQ1
  saturation of PRODH2 by substrate: unable to saturate

## COC1=C(OC)C(=O)C(C/C=C(\C)CC/C=C(\C)CC/C=C(\C)CCC=C(C)C)=C(C)C1=O [CoQ4]
[3]; 600 mM Hyp
  ability to support Hyp turnover as electron acceptor: inability to use

## O=C(O)C1CCCO1 (stereo not shown) [THFA, tetrahydrofuroic acid]
[4]; 1–5 mM THFA added, 30 min incubation
  reversal of the sulfite adduct (flavin spectrum): returned the flavin spectrum to the oxidized state
[9]
  IC50: 1.5 ± 0.1 mM
